Test results from ChEMBL document CHEMBL1128396, “Synthesis and biological evaluation of a series of new parenteral optically active 3-[[(N-alkylpyridinium-4'-yl)thio]methyl]-2-oxaisocephems” (1995).
Converted amounts (≈) assume the structure as drawn.

What was measured:
Type in all cases: functional
Pseudomonas aeruginosa = assay: Antibacterial activity was determined against Pseudomonas aeruginosa ATCC 10145 (Gram-negative)
Method in brief: (§1)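 2-fold agar dilution on Müller-Hinton agar. Overnight broth cultures were diluted to about 10^6 CFU/mL, and 10^4 CFU/spot was applied to plates with graded drug concentrations. Plates were incubated 18 h at 37 °C.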

[1] = system: Staphylococcus epidermidis; assay: Antibacterial activity was determined against Staphylococcus epidermidis ATCC 12228 (Gram-positive); method in brief: as §1
Escherichia coli = assay: Antibacterial activity was determined against Escherichia coli NIHJ JC-2 (Gram-negative); method in brief: as §1
Klebsiella pneumoniae = assay: Antibacterial activity was determined against Klebsiella pneumoniae NCTC 9632 (Gram-negative); method in brief: as §1
Serratia marcescens = assay: Antibacterial activity was determined against Serratia marcescens ATCC 12648 (Gram-negative); method in brief: as §1
Staphylococcus aureus [2] = assay: Antibacterial activity was determined against Staphylococcus aureus FDA 209P (Gram-positive); method in brief: as §1
Enterococcus faecalis [3] = assay: Antibacterial activity was determined against Enterococcus faecalis ATCC 21212 (Gram-positive); method in brief: as §1
Staphylococcus aureus [4] = assay: Antibacterial activity was determined against Methicillin-resistant Staphylococcus aureus (MRSA) 5038 (Gram-positive)
Mus musculus [5] = assay: Antibacterial activity was determined against Staphylococcus aureus Smith at a challenge dose of 1.32*10e7 (cells/mouse) (sc) administered
Method in brief: (§2)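 Cultures were grown overnight at 37 °C in tryptic soy broth (S. aureus, MRSA, E. faecalis) or Müller-Hinton broth (E. coli, S. pneumoniae). Graded doses were given subcutaneously 1 h post-infection. ED50 was calculated by probit from day-7 survival, with 95% confidence limits.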

Mus musculus [6] = assay: Antibacterial activity was determined against Escherichia coli 29 at a challenge dose of 1.35*10e6 (cells/mouse) administered subcutaneously; settings: sc; method in brief: as §2
Mus musculus [7] = assay: Antibacterial activity was determined against MRSA 5129 at a challenge dose of 1.38*10e8 (cells/mouse) administered subcutaneously; settings: sc
Method in brief: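 Male ICR mice (~20 g, 10 per dose group) were challenged intraperitoneally with 0.5 mL of about 10-100 times the LD50. Inoculum was an overnight 37 °C tryptic soy broth culture suspended in fresh broth with 5% gastric mucin. Various subcutaneous doses were given 1 h post-infection. Survivors were counted on day 7, and ED50 with 95% confidence limits was derived by probit.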

Staphylococcus aureus [8] = assay: […] was determined against MRSA 5129
Mus musculus [9] = assay: Antibacterial activity was determined against MRSA 5038 at a challenge dose of 1.00*10e7 (cells/mouse) administered subcutaneously; settings: sc; method in brief: as §2
Mus musculus [10] = assay: Antibacterial activity was determined against Staphylococcus aureus Smith at a challenge dose of 1.32*10e7 (cells/mouse) administered subcutaneously; settings: sc; method in brief: as §2
Enterococcus faecalis [11] = assay: In vitro antibacterial activity against clinical isolates Enterococcus faecalis was determined; method in brief: as §1
Mus musculus [12] = assay: Antibacterial activity was determined against Streptococcus pneumoniae C 0096 at a challenge dose of 1.60*10e2 (cells/mouse) administered subcutaneously; settings: sc; method in brief: as §2
Mus musculus [13] = assay: Antibacterial activity was determined against MRSA 5120 at a challenge dose of 7.6*10e7 (cells/mouse) administered subcutaneously; settings: sc; method in brief: as §2
Streptococcus pneumoniae = assay: In vitro antibacterial activity against clinical isolates Ampicillin-insensitive Streptococcus pneumoniae was determined; method in brief: as §1
Staphylococcus aureus [14] = assay: In vitro antibacterial activity against clinical isolates methicillin-resistant Staphylococcus aureus was determined
Method in brief: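 2-fold agar dilution on Müller-Hinton agar. Overnight broth cultures were diluted to about 10^6 CFU/mL, and 10^4 CFU/spot was applied to plates with graded drug concentrations.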

Mus musculus [15] = assay: Antibacterial activity was determined against Enterococcus faecalis C 0063 at a challenge dose of 7.00*10e7 (cells/mouse) administered subcutaneously; settings: sc; method in brief: as §2
Staphylococcus aureus [16] = assay: […] was determined against MRSA 5120

Structure (SMILES) | MIC (Pseudomonas aeruginosa) [µg/mL] | MIC [1] [µg/mL] | MIC (Escherichia coli) [µg/mL] | MIC (Klebsiella pneumoniae) [µg/mL] | MIC (Serratia marcescens) [µg/mL] | MIC (Staphylococcus aureus [2]) [µg/mL] | MIC (Enterococcus faecalis [3]) [µg/mL] | MIC (Staphylococcus aureus [4]) [µg/mL] | further results
CC(C)=CC[n+]1ccc(SCC2=C(C(=O)O)N3C(=O)[C@@H](NC(=O)/C(=N\OC4CCCC4)c4csc(N)n4)[C@H]3CO2)cc1.O=S(=O)([O-])O | 12.5 | 0.2 | 0.78 | 0.78 | 1.56 | 0.2 | 1.56 | 12.5 | –
C[n+]1ccc(SCC2=C(C(=O)O)N3C(=O)[C@@H](NC(=O)/C(=N\OC4CCCC4)c4csc(N)n4)[C@H]3CO2)cc1.O=S(=O)([O-])O | 6.25 | 0.05 | 0.39 | 0.2 | 1.56 | 0.05 | 1.56 | 3.13 | ED50 (Mus musculus [5]): 0.08 mg/kg; ED50 (Mus musculus [6]): 0.09 mg/kg; ED50 (Mus musculus [7]): 3.91 mg/kg; MIC (Staphylococcus aureus [8]): 6.25 µg/mL; ED50 (Mus musculus [9]): 3.4 mg/kg
Nc1nc(/C(=N/OC2CCCC2)C(=O)N[C@@H]2C(=O)N3C(C(=O)O)=C(CSc4cc[n+](CC(=O)c5ccccc5)cc4)OC[C@H]23)cs1.O=S(=O)([O-])O | 25 | 0.39 | 1.56 | 1.56 | 3.13 | 0.2 | 1.56 | 12.5 | –
Nc1nc(/C(=N/OC2CCCC2)C(=O)N[C@@H]2C(=O)N3C(C(=O)O)=C(CSc4cc[n+](CC(=O)N5CCOCC5)cc4)OC[C@H]23)cs1.O=S(=O)([O-])O | 6.25 | 0.2 | 0.78 | 0.78 | 1.56 | 0.2 | 1.56 | 12.5 | –
C#CC[n+]1ccc(SCC2=C(C(=O)O)N3C(=O)[C@@H](NC(=O)/C(=N\OC4CCCC4)c4csc(N)n4)[C@H]3CO2)cc1.O=S(=O)([O-])O | 6.25 | 0.1 | 0.39 | 0.39 | 1.56 | 0.2 | 1.56 | 6.25 | –
N#CC[n+]1ccc(SCC2=C(C(=O)O)N3C(=O)[C@@H](NC(=O)/C(=N\OC4CCCC4)c4csc(N)n4)[C@H]3CO2)cc1.O=S(=O)([O-])O | 6.25 | 0.2 | 0.39 | 0.39 | 1.56 | 0.2 | 1.56 | 12.5 | –
CC(=O)C[n+]1ccc(SCC2=C(C(=O)O)N3C(=O)[C@@H](NC(=O)/C(=N\OC4CCCC4)c4csc(N)n4)[C@H]3CO2)cc1.O=S(=O)([O-])O | 6.25 | 0.2 | 0.39 | 0.39 | 0.78 | 0.2 | 0.78 | 6.25 | ED50 (Mus musculus [10]): 0.18 mg/kg; ED50 (Mus musculus [9]): 2.76 mg/kg
CNC(=O)C[n+]1ccc(SCC2=C(C(=O)O)N3C(=O)[C@@H](NC(=O)/C(=N\OC4CCCC4)c4csc(N)n4)[C@H]3CO2)cc1.O=S(=O)([O-])O | 12.5 | 0.2 | 0.78 | 0.39 | 1.56 | 0.2 | 1.56 | 6.25 | ED50 (Mus musculus [10]): 0.18 mg/kg; ED50 (Mus musculus [9]): 2.27 mg/kg
CC(C)(C)C(=O)C[n+]1ccc(SCC2=C(C(=O)O)N3C(=O)[C@@H](NC(=O)/C(=N\OC4CCCC4)c4csc(N)n4)[C@H]3CO2)cc1.O=S(=O)([O-])O | 25 | 0.39 | 1.56 | 1.56 | 3.13 | 0.2 | 1.56 | 6.25 | –
NC(=O)C[n+]1ccc(SCC2=C(C(=O)O)N3C(=O)[C@@H](NC(=O)/C(=N\OC4CCCC4)c4csc(N)n4)[C@H]3CO2)cc1.O=S(=O)([O-])O | 3.13 | 0.05 | 0.2 | 0.2 | 1.56 | 0.1 | 1.56 | 6.25 | –
CN(C)C(=O)C[n+]1ccc(SCC2=C(C(=O)O)N3C(=O)[C@@H](NC(=O)/C(=N\OC4CCCC4)c4csc(N)n4)[C@H]3CO2)cc1.O=S(=O)([O-])O | 12.5 | 0.39 | 0.78 | 0.78 | 1.56 | 0.2 | 1.56 | 12.5 | –
C=CC[n+]1ccc(SCC2=C(C(=O)O)N3C(=O)[C@@H](NC(=O)/C(=N\OC4CCCC4)c4csc(N)n4)[C@H]3CO2)cc1.O=S(=O)([O-])O | 6.25 | 0.05 | 0.39 | 0.39 | 1.56 | 0.1 | 0.78 | 6.25 | –
Nc1nc(/C(=N/OC2CCCC2)C(=O)N[C@@H]2C(=O)N3C(C(=O)O)=C(CSc4cc[n+](CC(=O)N5CCC(O)CC5)cc4)OC[C@H]23)cs1.O=S(=O)([O-])O | 12.5 | 0.39 | 1.56 | 0.78 | 3.13 | 0.2 | 3.13 | 25 | –
CCC(=O)C[n+]1ccc(SCC2=C(C(=O)O)N3C(=O)[C@@H](NC(=O)/C(=N\OC4CCCC4)c4csc(N)n4)[C@H]3CO2)cc1.O=S(=O)([O-])O | 6.25 | 0.2 | 0.39 | 0.39 | 1.56 | 0.2 | 1.56 | 6.25 | MIC50 (Enterococcus faecalis [11]): 3.13 µg/mL; MIC80 (Enterococcus faecalis [11]): 3.13 µg/mL; MIC90 (Enterococcus faecalis [11]): 6.25 µg/mL; ED50 (Mus musculus [6]): 0.15 mg/kg; ED50 (Mus musculus [10]): 0.22 mg/kg; ED50 (Mus musculus [12]): 0.56 mg/kg; ED50 (Mus musculus [13]): 1 mg/kg; MIC50 (Streptococcus pneumoniae): 0.025 µg/mL; MIC80 (Streptococcus pneumoniae): 0.05 µg/mL; MIC90 (Streptococcus pneumoniae): 0.05 µg/mL; MIC50 (Staphylococcus aureus [14]): 6.25 µg/mL; MIC80 (Staphylococcus aureus [14]): 6.25 µg/mL; MIC90 (Staphylococcus aureus [14]): 6.25 µg/mL; ED50 (Mus musculus [15]): 5.23 mg/kg; MIC (Staphylococcus aureus [16]): 6.25 µg/mL
CC(C)(C)NC(=O)C[n+]1ccc(SCC2=C(C(=O)O)N3C(=O)[C@@H](NC(=O)/C(=N\OC4CCCC4)c4csc(N)n4)[C@H]3CO2)cc1.O=S(=O)([O-])O | 25 | 0.39 | 1.56 | 1.56 | 3.13 | 0.2 | 1.56 | 12.5 | –
CC1(C)S[C@@H]2[C@H](NC(=O)[C@H](N)c3ccccc3)C(=O)N2[C@H]1C(=O)O [AMPICILLIN] | – | – | – | – | – | – | – | – | ED50 (Mus musculus [12]): 8.23 mg/kg; MIC50 (Streptococcus pneumoniae): 3.13 µg/mL (≈ 8.96 µM); MIC80 (Streptococcus pneumoniae): 3.13 µg/mL (≈ 8.96 µM); MIC90 (Streptococcus pneumoniae): 3.13 µg/mL (≈ 8.96 µM)
CO[C@@]1(NC(=O)CSC(F)F)C(=O)N2C(C(=O)O)=C(CSc3nnnn3CCO)CO[C@@H]21 [FLOMOXEF] | > 100 | 0.39 (≈ 0.786 µM) | 0.1 (≈ 0.201 µM) | 0.1 (≈ 0.201 µM) | 0.78 (≈ 1.57 µM) | 0.39 (≈ 0.786 µM) | 100 (≈ 201 µM) | 50 (≈ 101 µM) | MIC50 (Enterococcus faecalis [11]): > 100 µg/mL; MIC80 (Enterococcus faecalis [11]): > 100 µg/mL; MIC90 (Enterococcus faecalis [11]): > 100 µg/mL; ED50 (Mus musculus [6]): 0.43 mg/kg; ED50 (Mus musculus [12]): 18.6 mg/kg; ED50 (Mus musculus [13]): 8.52 mg/kg; MIC50 (Streptococcus pneumoniae): 3.13 µg/mL (≈ 6.3 µM); MIC80 (Streptococcus pneumoniae): 6.25 µg/mL (≈ 12.6 µM); MIC90 (Streptococcus pneumoniae): 6.25 µg/mL (≈ 12.6 µM); MIC50 (Staphylococcus aureus [14]): 25 µg/mL (≈ 50.4 µM); MIC80 (Staphylococcus aureus [14]): 100 µg/mL (≈ 201 µM); MIC90 (Staphylococcus aureus [14]): 100 µg/mL (≈ 201 µM); ED50 (Mus musculus [15]): > 200 mg/kg; MIC (Staphylococcus aureus [16]): 25 µg/mL (≈ 50.4 µM)
CN[C@H](CC(C)C)C(=O)N[C@H]1C(=O)N[C@@H](CC(N)=O)C(=O)N[C@H]2C(=O)N[C@H]3C(=O)N[C@H](C(=O)N[C@H](C(=O)O)c4cc(O)cc(O)c4-c4cc3ccc4O)[C@H](O)c3ccc(c(Cl)c3)Oc3cc2cc(c3O[C@@H]2O[C@H](CO)[C@@H](O)[C@H](O)[C@H]2O[C@H]2C[C@](C)(N)[C@H](O)[C@H](C)O2)Oc2ccc(cc2Cl)[C@H]1O [VANCOMYCIN] | > 100 | 3.13 (≈ 2.16 µM) | > 100 | > 100 | > 100 | 0.78 (≈ 0.538 µM) | 0.78 (≈ 0.538 µM) | 0.78 (≈ 0.538 µM) | ED50 (Mus musculus [7]): 18.7 mg/kg; ED50 (Mus musculus [10]): 3.74 mg/kg; ED50 (Mus musculus [13]): 11.5 mg/kg; MIC50 (Staphylococcus aureus [14]): 1.56 µg/mL (≈ 1.08 µM); MIC80 (Staphylococcus aureus [14]): 1.56 µg/mL (≈ 1.08 µM); MIC90 (Staphylococcus aureus [14]): 1.56 µg/mL (≈ 1.08 µM); MIC (Staphylococcus aureus [8]): 0.78 µg/mL (≈ 0.538 µM); ED50 (Mus musculus [9]): 2.7 mg/kg; MIC (Staphylococcus aureus [16]): 0.78 µg/mL (≈ 0.538 µM)
